Results published in ChEMBL document CHEMBL1156780, “6-(Het)aryl-7-deazapurine ribonucleosides as novel potent cytostatic agents” (J Med Chem, 2010).

Experiments:
[1] = Cytostatic activity against human Hs578 cells after 5 days by SRB assay; assay type: functional; details: Hs578, 120 h
Summary of the method: (§1)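 Cells seeded in RPMI (colon, breast, lung lines), MEM (Du145) or F12K (PC3) with 10% FBS, 37 °C overnight. Day-zero plates fixed with cold 10% TCA. Compounds added as 5-fold serial dilutions for 5 days. Fixed, stained with 0.057% SRB in 1% acetic acid, dye solubilized in 10 mM Tris pH 10.5, A500 read. Growth % corrected for day-0 OD; GIC₅₀ from sigmoidal fit.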

[2] = Cytotoxicity against human HeLaS3 cells after 3 days by XTT assay; assay type: functional, cell-based; details: HeLa S3, 72 h
DU-145 [3] = assay: Cellular uptake ion human DU145 cells measured per million cells after 6 hrs; assay type: functional
Summary of the method: (§2)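 Du145 cells incubated with 10 μM compound for 6 or 24 h, PBS-washed, trypsinized, pelleted, spun through Nyosil M25 oil. Extracts analysed by LC/MS/MS for parent nucleoside, monophosphate and triphosphate. Standards and QC samples prepared in untreated-cell extracts. Expressed as pmol per million cells.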

HL-60 = assay: Cytotoxicity against human HL60 cells after 3 days by XTT assay; assay type: functional, cell-based; details: HL-60, 72 h
Summary of the method: (§3)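 Cell viability of CCRF-CEM, HL60 and HeLa cells measured by XTT assay after 72 h incubation with compounds. IC₅₀ taken as mean of 2–4 independent experiments.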

HCT-116 = assay: Cytostatic activity against human HCT116 cells after 5 days by SRB assay; assay type: functional; details: HCT-116, 120 h; summary of the method: as §1
CCRF-CEM [4] = assay: Cytotoxicity against human CCRF-CEM cells after 3 days by XTT assay; assay type: functional, cell-based; details: 72 h; summary of the method: as §3
A549 = assay: Cytostatic activity against human A549 cells after 5 days by SRB assay; assay type: functional; details: A549, 120 h; summary of the method: as §1
DU-145 [5] = assay: Cellular uptake ion human DU145 cells measured per million cells after 24 hrs; assay type: functional; summary of the method: as §2
DU-145 [6] = assay: Cellular uptake ion human DU145 cells assessed as triphosphate level measured per million cells after 24 hrs
DU-145 [7] = assay: Cellular uptake ion human DU145 cells assessed as monophosphate level measured per million cells after 6 hrs; assay type: functional; summary of the method: as §2
DU-145 [8] = assay: Cytostatic activity against human DU145 cells after 5 days by SRB assay; assay type: functional; details: DU-145, 120 h; summary of the method: as §1
DU-145 [9] = assay: Cellular uptake ion human DU145 cells assessed as monophosphate level measured per million cells after 24 hrs; assay type: functional; summary of the method: as §2
DU-145 [10] = assay: Cellular uptake ion human DU145 cells assessed as triphosphate level measured per million cells after 6 hrs
CCRF-CEM [11] = assay: Inhibition of DNA synthesis in human CCRF-CEM assessed as assessed as BrdU incorporation at 5 x GIC50 after 24 by flow cytometry; assay type: functional; parameters: scale not given: the % may be the effect or the level left
Summary of the method: (§4)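 Culture as for cell cycle work (CCRF-CEM, 24 h, 1× or 5× GIC₅₀). Pulse with 10 μM BrdU for 30 min before harvest. Fixed in 70% ethanol, DNA denatured in 2 M HCl, neutralized with 0.1 M borax. Stained with anti-BrdU and FITC secondary, plus PI 0.1 mg/mL and RNase A. BrdU+ cells counted by flow cytometry.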

CCRF-CEM [12] = assay: Cell cycle arrest in human CCRF-CEM assessed as accumulation at G2/M phase at 5 x GIC50 after 24 hrs by flow cytometry; assay type: functional
Summary of the method: (§5)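 Subconfluent CCRF-CEM (5 × 10⁵ cells/mL, RPMI 1640 + 10% FCS, 37 °C CO₂) exposed 24 h at 1× or 5× GIC₅₀, vehicle controls alongside. Cells fixed overnight in 70% ethanol at -20 °C, hypotonic citrate wash, RNase 50 μg/mL, propidium iodide stain, 488 nm flow cytometry. Sub-G1 = particles with PI content below G0/G1 cells. Reported as % of total cells.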

PC-3 = assay: Cytotoxicity against human PC3 cells after 5 days by SRB assay; assay type: functional; details: PC-3, 120 h; summary of the method: as §1
NCI-H23 = assay: Cytotoxicity against human NCI-H23 cells after 5 days by SRB assay; assay type: functional; details: NCI-H23, 120 h; summary of the method: as §1
CCRF-CEM [13] = assay: Cell cycle arrest in human CCRF-CEM assessed as accumulation at G2/M phase at 1 x GIC50 after 24 hrs by flow cytometry; assay type: functional; summary of the method: as §5
CCRF-CEM [14] = assay: Cell cycle arrest in human CCRF-CEM assessed as accumulation at subG1 phase at 1 x GIC50 after 24 hrs by flow cytometry; assay type: functional; summary of the method: as §5
CCRF-CEM [15] = assay: Cell cycle arrest in human CCRF-CEM assessed as accumulation at G1 phase at 5 x GIC50 after 24 hrs by flow cytometry; assay type: functional; summary of the method: as §5
CCRF-CEM [16] = assay: Inhibition of RNA synthesis in human CCRF-CEM assessed as assessed as BrdU incorporation at 1 x GIC50 after 24 by flow cytometry; assay type: functional; parameters: scale not given: the % may be the effect or the level left
Summary of the method: (§6)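 CCRF-CEM culture as for cell cycle (24 h, 1× or 5× GIC₅₀). Cells pulsed 30 min with 1 mM bromouridine before harvest. Fixed in 1% paraformaldehyde/0.05% NP-40. Stained with anti-BrdU antibody cross-reacting with BrU, then FITC secondary, PI and RNase A. BrU+ cells quantified by 488 nm flow cytometry.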

BT-549 = assay: Cytotoxicity against human BT549 cells after 5 days by SRB assay; assay type: functional; details: BT-549, 120 h; summary of the method: as §1
CCRF-CEM [17] = assay: Antimitotic activity in human CCRF-CEM cells assessed as decrease in mitotic histone H3 at 1 x GIC50; assay type: functional; parameters: scale not given: the % may be the effect or the level left
Summary of the method: (§7)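 CCRF-CEM cells seeded subconfluent at 5 × 10⁵ cells/mL in RPMI 1640 with 10% FCS, 10 mM glutamine, penicillin/streptomycin, 37 °C humidified CO₂. Exposed 24 h at 1× or 5× GIC₅₀; vehicle controls harvested at 24 h. Ethanol-fixed cells labelled with anti-phospho-histone H3 Ser10 and mitotic cells counted by flow cytometry as % of total population.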

CCRF-CEM [18] = assay: Cell cycle arrest in human CCRF-CEM assessed as accumulation at S phase at 1 x GIC50 after 24 hrs by flow cytometry; assay type: functional; summary of the method: as §5
CCRF-CEM [19] = assay: Cell cycle arrest in human CCRF-CEM assessed as accumulation at subG1 phase at 5 x GIC50 after 24 hrs by flow cytometry; assay type: functional; summary of the method: as §5
CCRF-CEM [20] = assay: Inhibition of DNA synthesis in human CCRF-CEM assessed as assessed as BrdU incorporation at 1 x GIC50 after 24 by flow cytometry; assay type: functional; parameters: scale not given: the % may be the effect or the level left; summary of the method: as §4
HCT-15 = assay: Cytotoxicity against human HCT15 cells after 5 days by SRB assay; assay type: functional; details: HCT-15, 120 h; summary of the method: as §1
CCRF-CEM [21] = assay: Cell cycle arrest in human CCRF-CEM assessed as accumulation at S phase at 5 x GIC50 after 24 hrs by flow cytometry; assay type: functional; summary of the method: as §5
CCRF-CEM [22] = assay: Cell cycle arrest in human CCRF-CEM assessed as accumulation at G1 phase at 1 x GIC50 after 24 hrs by flow cytometry; assay type: functional; summary of the method: as §5
CCRF-CEM [23] = assay: Inhibition of RNA synthesis in human CCRF-CEM assessed as assessed as BrdU incorporation at 5 x GIC50 after 24 by flow cytometry; assay type: functional; parameters: scale not given: the % may be the effect or the level left; summary of the method: as §6
CCRF-CEM [24] = assay: Antimitotic activity in human CCRF-CEM cells assessed as decrease in mitotic histone H3 at 5 x GIC50; assay type: functional; parameters: scale not given: the % may be the effect or the level left; summary of the method: as §7
CCRF-CEM [25] = assay: Inhibition of DNA synthesis in human CCRF-CEM assessed as assessed as BrdU incorporation after 24 by flow cytometry; assay type: functional
CCRF-CEM [26] = assay: Inhibition of RNA synthesis in human CCRF-CEM assessed as assessed as BrdU incorporation after 24 by flow cytometry; assay type: functional

| GI50 (HCT-116) [nM] | GI50 (A549) [nM] | Structure (SMILES) | GI50 [1] [nM] | IC50 [2] [nM] | IC50 (HL-60) [nM] | IC50 (CCRF-CEM [4]) [nM] | Activity (CCRF-CEM [11]) [%] | Activity (CCRF-CEM [12]) [%] | Activity (CCRF-CEM [13]) [%] | Activity (CCRF-CEM [14]) [%] | Activity (CCRF-CEM [15]) [%] | Activity (CCRF-CEM [16]) [%] | Activity (CCRF-CEM [17]) [%] | Activity (CCRF-CEM [18]) [%] | Activity (CCRF-CEM [19]) [%] | Activity (CCRF-CEM [20]) [%] | Activity (CCRF-CEM [21]) [%] | Activity (CCRF-CEM [22]) [%] | Activity (CCRF-CEM [23]) [%] | Activity (CCRF-CEM [24]) [%] | further results |
| --- | --- | --- | --- | --- | --- | --- | --- | --- | --- | --- | --- | --- | --- | --- | --- | --- | --- | --- | --- | --- | --- |
| > 10000 | > 10000 | OC[C@H]1O[C@@H](n2cc(Cl)c3c(-c4ccco4)ncnc32)[C@H](O)[C@@H]1O | > 10000 | > 40000 | 21600 | 3800 | – | – | – | – | – | – | – | – | – | – | – | – | – | – | Activity (DU-145 [3]): 20.1 pmol; Activity (DU-145 [5]): 45 pmol; triphosphate (NTP) level (DU-145 [6]): 21.2 pmol; Activity (DU-145 [7]): 164 pmol; GI50 (DU-145 [8]): > 10000 nM; Activity (DU-145 [9]): 332 pmol; triphosphate (NTP) level (DU-145 [10]): 19.2 pmol |
| 49 | 45 | OC[C@H]1O[C@@H](n2ccc3c(-c4cccs4)ncnc32)[C@H](O)[C@@H]1O | 100 | 8800 | 1200 | 290 | 38.3 | 6 | 12.2 | 13.7 | 47 | 28.5 | 0.87 | 42.2 | 55 | 55.5 | 47 | 45.5 | 3.5 | 0.44 | GI50 (PC-3): 33 nM; GI50 (NCI-H23): 430 nM; GI50 (BT-549): 23 nM; GI50 (DU-145 [8]): 9 nM; GI50 (HCT-15): 78 nM |
| – | – | Nc1nc(Cl)nc2c1ncn2[C@H]1C[C@H](O)[C@@H](CO)O1 [CLADRIBINE] | – | – | – | – | 13 | 7.6 | 1.9 | 48 | 61.6 | 46.2 | 0.85 | 24.9 | 61.5 | 32.1 | 30.8 | 73.2 | 41.3 | 0.44 | inhibition (INH) (CCRF-CEM [25]): 9.54%; inhibition (INH) (CCRF-CEM [26]): 44.77% |
| – | – | Nc1ccn([C@@H]2O[C@H](CO)[C@@H](O)C2(F)F)c(=O)n1 [GEMCITABINE] | – | – | – | – | 9.5 | 2.3 | 0.6 | 24.1 | 67.1 | 54.7 | 0.78 | 72.3 | 54 | 56.7 | 30.5 | 27.1 | 44.8 | 0.53 | GI50 (PC-3): 6 nM; GI50 (NCI-H23): 2 nM; GI50 (BT-549): 4 nM; GI50 (HCT-15): 3 nM |
